ChEMBL document CHEMBL1828547, “Synthesis and antimalarial activity of 2-guanidino-4-oxoimidazoline derivatives” (J Med Chem, 2011)
Converted amounts (≈) assume the structure as drawn. The source made the active and inactive calls. No cut-off for these calls is given here.

Key:
Plasmodium falciparum [1] = test: Antimalarial activity against blood stage Plasmodium falciparum D6 assessed as [3H]-hypoxanthine uptake after 24 hrs by scintillation counting; type: functional, organism-based
Plasmodium berghei [2] = test: Antimalarial activity against Plasmodium berghei […] mouse model assessed as causal prophylactic activity at 160 mg/kg, po administered one day before infection, on day of infection and one day post infection; type: functional, organism-based; set-up: dose 160 mg/kg
In short: (§1)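 Sporozoite-challenged exoerythrocytic mouse model using P. berghei. Compound ground and suspended in hydroxyethylcellulose with Tween 80 for oral dosing, given once daily for 3 consecutive days: day before, 4 h before, and day after sporozoite inoculation. Dose in (mg/kg)/day. Mice are scored for protection (causal prophylaxis) and for delay in patency.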

[3] = Metabolic stability in mouse assessed as half life at 160 mg/kg, po by LC-MS/MS analysis; type: ADME, organism-based; set-up: dose 160 mg/kg, route oral
[4] = Metabolic stability in human assessed as half life at 160 mg/kg, po by LC-MS/MS analysis; type: ADME, organism-based; set-up: dose 160 mg/kg, route oral
Plasmodium falciparum [5] = test: Antimalarial activity against blood stage Plasmodium falciparum W2 assessed as [3H]-hypoxanthine uptake after 24 hrs by scintillation counting; type: functional, organism-based
[6] = Metabolic stability in mouse assessed as half life at 320 mg/kg, po by LC-MS/MS analysis; type: ADME, organism-based; set-up: dose 320 mg/kg, route oral; details: in vivo
[7] = Metabolic stability in human assessed as half life at 320 mg/kg, po by LC-MS/MS analysis; type: ADME, organism-based; set-up: dose 320 mg/kg, route oral
Plasmodium falciparum [8] = test: Antimalarial activity against blood stage Plasmodium falciparum TM91C235 assessed as [3H]-hypoxanthine uptake after 24 hrs by scintillation counting; type: functional, organism-based
Plasmodium berghei [9] = test: Antimalarial activity against Plasmodium berghei […] mouse model assessed as delay in patency time at 160 mg/kg, po administered one day before infection, on day of infection and one day post infection; type: functional; in short: as §1
Rhesus monkey [10] = test: Drug uptake in po dosed rhesus monkey measured after 24 hrs; type: ADME, organism-based, Macaca mulatta; details: in vivo
[11] = Half life in po dosed rhesus monkey; type: ADME, organism-based, Macaca mulatta; details: in vivo
Rhesus monkey [12] = test: Drug uptake in rhesus monkey after 24 hrs relative to control; type: ADME, organism-based, Macaca mulatta; details: in vivo
Rhesus monkey [13] = test: Drug uptake in im dosed rhesus monkey assessed as 1-(3,4-dichlorophenyl)-2-(1-isopropyl-4,5-dioxo-4,5-dihydro-1H-imidazol-2-yl)guanidine measured after 24 hrs; type: ADME, organism-based, Macaca mulatta; details: in vivo
[14] = Half life in im dosed rhesus monkey; type: ADME, organism-based, Macaca mulatta; details: in vivo
Rhesus monkey [15] = test: Drug uptake in po dosed rhesus monkey assessed as 1-(3,4-dichlorophenyl)-2-(1-isopropyl-4,5-dioxo-4,5-dihydro-1H-imidazol-2-yl)guanidine measured after 24 hrs; type: ADME, organism-based, Macaca mulatta; details: in vivo
Rhesus monkey [16] = test: Drug uptake in im dosed rhesus monkey measured after 24 hrs; type: ADME, organism-based, Macaca mulatta; details: in vivo
Plasmodium berghei [17] = test: Antimalarial activity against Plasmodium berghei […] mouse model assessed as delay in patency time at 320 mg/kg, po administered one day before infection, on day of infection and one day post infection; type: functional; in short: as §1
Plasmodium cynomolgi [18] = test: Antimalarial activity against Plasmodium cynomolgi infected in rhesus monkey assessed as time delayed in relapse of patency at 10 mg/kg/day, po administered for 7 days; type: functional
In short: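 Rhesus monkeys that developed P. cynomolgi parasitemia in the prophylaxis test were used once parasitemia reached 5000 parasites/mm³. Oral chloroquine 10 (mg/kg)/day was given for 7 days, with test agent given alongside. Relapse was monitored. Monkeys with no relapse after 100 days were counted as radically cured. Relapsing controls were retreated with chloroquine and followed for a second relapse.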

Plasmodium berghei [19] = test: Antimalarial activity against Plasmodium berghei […] mouse model assessed as causal prophylactic activity at 320 mg/kg, po administered one day before infection, on day of infection and one day post infection; type: functional, organism-based; set-up: dose 320 mg/kg
In short: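 Sporozoite-inoculated P. berghei exoerythrocytic (EE) mouse model. Compound ground and suspended in hydroxyethylcellulose plus Tween 80 for oral dosing, given once daily for 3 consecutive days: day before, 4 h before, and day after sporozoite inoculation (days −1, 0, 1). Dose in (mg/kg)/day. Read-out is mice protected per group (causal prophylaxis) or delay in patency.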

Plasmodium berghei [20] = test: Antimalarial activity against Plasmodium berghei […] mouse model assessed as causal prophylactic activity at 40 mg/kg, po administered one day before infection, on day of infection and one day post infection; type: functional, organism-based; set-up: dose 40 mg/kg; in short: as §1
Plasmodium cynomolgi [21] = test: Antimalarial activity against Plasmodium cynomolgi infected in rhesus monkey assessed as delay in patency time at 50 mg/kg, po administered one day before infection, on day of infection followed by 1 day post infection; type: functional
In short: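 Rhesus monkeys challenged with P. cynomolgi sporozoites. Oral dosing on days −1, 0 and 1 in HECT or MC vehicle, with dose in (mg/kg)/day. Read-out is the first day of patency and the delay in patency relative to vehicle-treated controls.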

| SMILES | IC50 (Plasmodium falciparum [1]) [µg/mL] | IC50 (Plasmodium falciparum [5]) [µg/mL] | half-life [6] [min] | half-life [7] [min] | IC50 (Plasmodium falciparum [8]) [µg/mL] | Time (Plasmodium berghei [9]) [days] | also measured |
| --- | --- | --- | --- | --- | --- | --- | --- |
| CC(C)N1CC(=O)N=C1N/C(=N/c1ccc(Cl)c(Cl)c1)N1CCCCC1 | > 5 | 1.98 (≈ 5 µM) |  |  |  |  | Activity (Plasmodium berghei [2]): inactive; half-life [3]: 18 min; half-life [4]: 28 min |
| CC(C)N/C(=N/C(=O)OC(C)(C)C)NC1=NC(=O)CN1c1cccc(Cl)c1Cl | 0.56 (≈ 1.31 µM) | 0.63 (≈ 1.47 µM) | > 60 | > 60 | 0.9 (≈ 2.1 µM) |  |  |
| CC(C)N1CC(=O)N=C1N/C(=N/c1ccc(Cl)c(Cl)c1)N1CCCC1 | > 5 | 2.2 (≈ 5.75 µM) |  |  | > 5 | 2 | half-life [3]: > 60 min; half-life [4]: > 60 min |
| CC(C)N1C(=O)C(=O)NC1=NC(=NC(=O)OC(C)(C)C)Nc1ccc(Cl)c(Cl)c1 |  |  |  |  |  |  | Drug uptake (Rhesus monkey [10]): 86%; half-life [11]: 534 min; Ratio (Rhesus monkey [12]): 10; Drug uptake (Rhesus monkey [13]): 4%; half-life [14]: 70.5 h; Drug uptake (Rhesus monkey [15]): 4%; Drug uptake (Rhesus monkey [16]): 96% |
| CCC(CC)C(=O)/N=C(\NC1=NC(=O)CN1c1cccc(Cl)c1Cl)NC(C)C | 0.78 (≈ 1.83 µM) | 1.55 (≈ 3.64 µM) | > 60 | 59.2 |  |  | Time (Plasmodium berghei [17]): 2 days |
| CCN(CC)CCCC(C)Nc1ccnc2cc(Cl)ccc12 (stereo not given) [CHLOROQUINE] |  |  |  |  |  |  | Time (Plasmodium cynomolgi [18]): 11 days |
| CC(C)NC(=N)NC1=NC(=O)CN1c1cccc(Cl)c1Cl | 1.1 (≈ 3.35 µM) | 0.7 (≈ 2.13 µM) | 13.5 | 53.7 | 2.19 (≈ 6.67 µM) |  |  |
| CCOC(=O)/N=C(/NC1=NC(=O)CN1c1ccc(Cl)c(Cl)c1)NC(C)C | 0.15 (≈ 0.375 µM) | 0.25 (≈ 0.625 µM) | > 60 | > 60 |  |  | Activity (Plasmodium berghei [19]): inactive |
| CC(C)N1CC(=O)N=C1N/C(=N\C(=O)C(C)(C)C)Nc1ccc(Cl)c(Cl)c1 | 3.19 (≈ 7.74 µM) | 4.9 (≈ 11.9 µM) |  |  | > 1.28 | 3 | Activity (Plasmodium berghei [20]): inactive; Time (Plasmodium cynomolgi [21]): 0 days; half-life [3]: > 60 min; half-life [4]: > 60 min |
| CC(C)/N=C(\NC1=NC(=O)CN1C(C)C)Nc1ccc(Cl)c(Cl)c1 | 1.65 (≈ 4.46 µM) | 0.37 (≈ 0.999 µM) | 17 | 53 | > 5 | 1 | Time (Plasmodium cynomolgi [21]): 4 days; Activity (Plasmodium berghei [19]): Active |
| CN1CC(=O)N=C1NC(=N)Nc1ccc(Cl)c(Cl)c1 | 3.42 (≈ 11.4 µM) | 2.57 (≈ 8.56 µM) |  |  | 3.31 (≈ 11 µM) |  | Activity (Plasmodium berghei [2]): inactive; half-life [3]: > 60 min; half-life [4]: > 60 min |
| CC(C)/N=C(\NC1=NC(=O)CN1C)Nc1ccc(Cl)c(Cl)c1 | > 5 | > 5 | 49.8 | > 60 | > 5 | 2 |  |
| CC(C)N/C(=N\C(=O)C(C)(C)C)NC1=NC(=O)CN1c1ccc(Cl)c(Cl)c1 | 4.65 (≈ 11.3 µM) | 4.87 (≈ 11.8 µM) | 13.5 | 40.5 |  | 2 | Time (Plasmodium berghei [17]): 2 days |
| CCOC(=O)/N=C(\NC1=NC(=O)CN1C(C)C)Nc1ccc(Cl)c(Cl)c1 | 2.86 (≈ 7.15 µM) | 2.8 (≈ 7 µM) | > 60 | 34.3 |  | 2 | Time (Plasmodium berghei [17]): 2 days; Activity (Plasmodium berghei [2]): inactive |
